Laboratory results: ChEMBL document CHEMBL6153049, “Functionalized regioisomers of the natural product phenazines myxin and iodinin as potent inhibitors of Mycobacterium tuberculosis and human acute myeloid leukemia cells” (Eur J Med Chem, 2025)

Assays:
Type in all cases: functional, organism-based
Settings in all cases: 168 h
[1] = system: Mycobacterium tuberculosis; assay: Antimycobacterial activity against INH-resistant Mycobacterium tuberculosis expressing katG+ assessed as bacterial growth inhibition measured after 1 week by MABA assay
Summary of the method: (§1)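 Colonies grown on 7H10+OADC agar at 37 °C, then to mid-log in 7H9+OADC; about 4×10^5 CFU/mL inoculated into 7H9 with escalating compound concentrations. Incubated 37 °C for 1 week, then resazurin (0.6 mM in PBS) mixed 8:5 with 20 % Tween 80 was added and incubated overnight at 37 °C. Fluorescent resorufin read-out gave IC50.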

[2] = system: Mycobacterium tuberculosis; assay: Antimycobacterial activity against INH-resistant Mycobacterium tuberculosis expressing inhA+ assessed as bacterial growth inhibition measured after 1 week by MABA assay; summary of the method: as §1
[3] = system: Mycobacterium tuberculosis; assay: Antimycobacterial activity against Rifampicin-resistant Mycobacterium tuberculosis expressing rpoB+ assessed as bacterial growth inhibition measured after 1 week by MABA assay; summary of the method: as §1

Row | Compound | IC50 [1] [nM] | IC50 [2] [nM] | IC50 [3] [nM]
1 | [O-][n+]1c2cccc(O)c2[n+]([O-])c2cccc(O)c21 | 70 |  | 
2 | COc1cccc2c1[n+]([O-])c1cccc(O)c1[n+]2[O-] | 62.5 | 62.5 | 62.5
3 | [O-][n+]1c2ccccc2[n+]([O-])c2c(O)cccc21 | 50 |  | 
4 | CCOCOc1cc(OC)c2c(c1)[n+]([O-])c1ccccc1[n+]2[O-] | 62.5 | 31.2 | 31.2
5 | [O-][n+]1c2ccccc2[n+]([O-])c2c(O)cc(O)cc21 | 500 | 125 | 1000
6 | COc1cc(O)c2c(c1)[n+]([O-])c1ccccc1[n+]2[O-] | 62.5 | 16 | 62.5
7 | CCOC(=O)COc1cc(O)c2c(c1)[n+]([O-])c1ccccc1[n+]2[O-] | 250 | 62.5 | 250
8 | CCOC(=O)COc1cc(OC)c2c(c1)[n+]([O-])c1ccccc1[n+]2[O-] | 250 | 250 | 250
9 | CC(=O)Oc1cc(O)c2c(c1)[n+]([O-])c1ccccc1[n+]2[O-] | 1000 | 500 | 1000
10 | CCOc1cc(O)c2c(c1)[n+]([O-])c1ccccc1[n+]2[O-] | 62.5 | 4 | 62.5
11 | COc1cccc2c1[n+]([O-])c1ccccc1[n+]2[O-] | 125 | 125 | 125
12 | COc1cc(OC(C)=O)c2c(c1)[n+]([O-])c1ccccc1[n+]2[O-] | 125 | 125 | 250
13 | CCOCOc1cc(O)c2c(c1)[n+]([O-])c1ccccc1[n+]2[O-] | 62.5 | 4 | 31.2
14 | COc1cc(OC)c2c(c1)[n+]([O-])c1ccccc1[n+]2[O-] | 125 | 125 | 125
15 | COCOc1cc(O)c2c(c1)[n+]([O-])c1ccccc1[n+]2[O-] | 125 | 125 | 125
